The results in this text go back to ChEMBL document CHEMBL3259663, “3-Amido-3-aryl-piperidines: A Novel Class of Potent, Selective, and Orally Active GlyT1 Inhibitors” (ACS Med Chem Lett, 2014).

The structures appear in SMILES notation.

One test concerns the target T1, Sodium- and chloride-dependent glycine transporter 1 (Homo sapiens, UniProt P48067).
T1 sequence (P48067 whole entry): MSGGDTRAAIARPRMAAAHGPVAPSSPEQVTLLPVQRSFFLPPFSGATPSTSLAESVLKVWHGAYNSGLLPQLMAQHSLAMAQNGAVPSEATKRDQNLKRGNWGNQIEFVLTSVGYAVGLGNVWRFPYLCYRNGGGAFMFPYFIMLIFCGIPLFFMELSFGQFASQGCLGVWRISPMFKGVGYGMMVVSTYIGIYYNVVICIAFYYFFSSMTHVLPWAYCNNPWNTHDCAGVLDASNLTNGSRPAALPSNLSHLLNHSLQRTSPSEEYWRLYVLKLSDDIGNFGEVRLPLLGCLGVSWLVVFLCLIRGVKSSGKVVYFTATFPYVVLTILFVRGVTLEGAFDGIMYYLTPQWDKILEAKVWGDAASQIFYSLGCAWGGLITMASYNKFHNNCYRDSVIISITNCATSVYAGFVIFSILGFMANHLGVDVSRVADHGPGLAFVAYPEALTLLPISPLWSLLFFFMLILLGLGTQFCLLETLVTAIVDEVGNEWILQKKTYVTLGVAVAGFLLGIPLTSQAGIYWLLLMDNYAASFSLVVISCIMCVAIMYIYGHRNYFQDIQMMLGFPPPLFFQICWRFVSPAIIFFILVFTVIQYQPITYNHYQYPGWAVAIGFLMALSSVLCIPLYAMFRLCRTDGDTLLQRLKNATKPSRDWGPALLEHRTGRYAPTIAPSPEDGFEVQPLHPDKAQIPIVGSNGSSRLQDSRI
In words: Inhibition of human GlyT1 expressed in cells assessed as [3H]glycine uptake. It is filed as cell-based. Summed up:
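[³H]-glycine uptake inhibition in cells transfected with human GlyT1. EC₅₀ values are the average of at least two independent experiments.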
Take `CN1CCCC(NC(=O)c2ccc(C(F)(F)F)cc2F)(c2ccccc2)C1` (racemic): the EC50 – broadly, the concentration needed to bring the measured effect to its halfway point – came out at 9900 nM.
As for `COc1cc(C(F)(F)F)cc(C(F)(F)F)c1C(=O)NC1(c2ccccc2)CCCN(Cc2ccccc2)C1` (racemic), the concentration giving a half-maximal response (EC50) is 6700 nM.
Still for that read-out and setting: next, `COc1cc(C(F)(F)F)ccc1C(=O)NC1(c2ccccc2)CCCN(C)C1` (racemic): 4800 nM.
For the molecule `COc1cccc(C2(NC(=O)c3c(OC)cc(C(F)(F)F)cc3SC)CCCN(C)C2)c1` (racemic), the EC50 was 110 nM.
Same read-out and setting: under `COc1cc(C(F)(F)F)cc(C(F)(F)F)c1C(=O)NC1(c2ccccc2)CCCN(CC2CC2)C1` (racemic) stands 380 nM; under `Cc1cc(C(F)(F)F)ccc1C(=O)NC1(c2ccccc2)CCCN(C)C1` (racemic), 320 nM.
On to `COc1cc(C(F)(F)F)cc(SC)c1C(=O)NC1(c2cccc(Cl)c2)CCCN(C)C1` (racemic), for which the EC50 was 25 nM.
For `COc1cc(C(F)(F)F)cc(C(F)(F)F)c1C(=O)NC1(c2ccccc2)CCCN(C2CCCC2)C1` (racemic), the EC50 was found to be 270 nM.
Consider `COc1ccc(C2(NC(=O)c3c(OC)cc(C(F)(F)F)cc3SC)CCCN(C)C2)cc1` (racemic), for which the EC50 was found to be 170 nM.
`CSc1cc(C(F)(F)F)ccc1C(=O)NC1(c2ccccc2)CCCN(C)C1` (racemic): the EC50 worked out at 67 nM.
`COc1cc(C(F)(F)F)cc(SC)c1C(=O)NC1(c2ccc(Cl)cc2)CCCN(C)C1` (racemic): the EC50 was 28 nM.
For the molecule `COc1cc(C(F)(F)F)cc(SC)c1C(=O)NC1(c2ccccc2)CCCN(C)C1` (racemic), the EC50 turned out to be 24 nM.
The same measure, in the same setting: under `COc1cc(C(F)(F)F)cc(C(F)(F)F)c1C(=O)NC1(c2ccccc2)CCCN(C(C)=O)C1` (racemic) stands more than 10000 nM; under `CN1CCCC(NC(=O)c2ccc(C(F)(F)F)cc2C#N)(c2ccccc2)C1` (racemic), more than 10000 nM; under `CN1CCCC(NC(=O)c2ccc(Cl)cc2Cl)(c2ccccc2)C1` (racemic), 670 nM.
On to `COc1cc(C(F)(F)F)cc(SC)c1C(=O)NC1(c2ccncn2)CCCN(C)C1` (racemic), for which the EC50 came out at 1700 nM.
`COc1cc(C(F)(F)F)cc(C(F)(F)F)c1C(=O)NC1(c2ccccc2)CCCN(C(=O)c2ccccc2)C1` (racemic): the EC50 is more than 10000 nM.
For the molecule `COc1cc(C(F)(F)F)cc(SC)c1C(=O)NC1(c2cccnc2)CCCN(C)C1` (racemic), the EC50 worked out at 54 nM.
Take `COc1cc(C(F)(F)F)cc(SC)c1C(=O)NC1(c2ccc(F)cn2)CCCN(C)C1` (racemic): the EC50 amounted to 180 nM.
Regarding `CN1CCCC(NC(=O)c2ccc(C(F)(F)F)cc2C(F)(F)F)(c2ccccc2)C1` (racemic), the EC50 was found to be 540 nM.
Turning to `COc1cc(C(F)(F)F)cc(C(F)(F)F)c1C(=O)NC1(c2ccccc2)CCCNC1` (racemic), the EC50 was found to be 660 nM.
The same measure, in the same setting: under `CN1CCCC(NC(=O)c2ccc(C(F)(F)F)cc2Br)(c2ccccc2)C1` (racemic) stands 300 nM; under `COc1cc(C(F)(F)F)cc(SC)c1C(=O)NC1(c2cnccn2)CCCN(C)C1` (racemic), 1670 nM; under `CCN1CCCC(NC(=O)c2c(OC)cc(C(F)(F)F)cc2C(F)(F)F)(c2ccccc2)C1` (racemic), 230 nM.
On the same count and under the same terms, next, `COc1cccc(C(F)(F)F)c1C(=O)NC1(c2ccccc2)CCCN(C)C1` (racemic): 1500 nM.
On the same count and under the same terms, under `COc1cc(C(F)(F)F)cc(SC)c1C(=O)NC1(c2ccc(C)cc2)CCCN(C)C1` (racemic) stands 230 nM; under `COc1cc(C(F)(F)F)cc(SC)c1C(=O)NC1(c2cccc(F)c2)CCCN(C)C1` (racemic), 48 nM.
For the molecule `COc1cc(C(F)(F)F)cc(SC)c1C(=O)N[C@]1(c2ccccc2)CCCN(C)C1`, the EC50 was determined as 180 nM.
Same read-out and setting: next, `CN1CCCC(NC(=O)c2ccc(C(F)(F)F)cc2)(c2ccccc2)C1` (racemic): more than 10000 nM; `COc1cc(C(F)(F)F)cc(C(F)(F)F)c1C(=O)NC1(c2ccccc2)CCCN(S(C)(=O)=O)C1` (racemic): more than 10000 nM; `COc1cc(C(F)(F)F)cc(SC)c1C(=O)NC1(c2ccncc2)CCCN(C)C1` (racemic): 60 nM.
Regarding `COc1cc(C(F)(F)F)cc(SC)c1C(=O)NC1(c2ncccn2)CCCN(C)C1` (racemic), the EC50 is more than 10000 nM.
The same measure, in the same setting: next, `COc1cc(C(F)(F)F)cc(SC)c1C(=O)NC1(c2ccc(F)cc2)CCCN(C)C1` (racemic): 26 nM.
Same read-out and setting: under `COc1cc(C(F)(F)F)cc(C(F)(F)F)c1C(=O)NC1(c2ccccc2)CCCN(C(C)C)C1` (racemic) stands 230 nM.

A further test deals with T1, Sodium- and chloride-dependent glycine transporter 1. In words: Inhibition of GlyT1 (unknown origin).
`COc1cc(C(F)(F)F)cc(C(F)(F)F)c1C(=O)NC1(c2ccccc2)CCCN(C)C1` (stereo not given): 140 nM corresponded to half-maximal inhibition (IC50).
